Experimental data taken from ChEMBL document CHEMBL4364279, “Design, synthesis, in-silico and biological evaluation of novel chalcone-O-carbamate derivatives as multifunctional agents for the treatment of Alzheimer's disease” (Eur J Med Chem, 2019).
Activity calls are given as the source filed them. The calls are words filed in the database; no cut-off is given here.

Legend:
[1] = Toxicity in Kunming mouse assessed as abnormal behavior at 20 to 500 mg/kg measured up to 14 days; assay type: organism-based; details: in vivo, 336 h
[2] = biological target: Cholinesterase (Equus caballus) (UniProt P81908); test: Reversible inhibition of equine serum BuChE assessed as enzyme activity at IC50 using butyrylthiocholine iodide as substrate by Ellman's method relative to control; design: scale not given: the % may be the effect or the level left
Sequence of Cholinesterase (Equus caballus) (P81908 whole entry): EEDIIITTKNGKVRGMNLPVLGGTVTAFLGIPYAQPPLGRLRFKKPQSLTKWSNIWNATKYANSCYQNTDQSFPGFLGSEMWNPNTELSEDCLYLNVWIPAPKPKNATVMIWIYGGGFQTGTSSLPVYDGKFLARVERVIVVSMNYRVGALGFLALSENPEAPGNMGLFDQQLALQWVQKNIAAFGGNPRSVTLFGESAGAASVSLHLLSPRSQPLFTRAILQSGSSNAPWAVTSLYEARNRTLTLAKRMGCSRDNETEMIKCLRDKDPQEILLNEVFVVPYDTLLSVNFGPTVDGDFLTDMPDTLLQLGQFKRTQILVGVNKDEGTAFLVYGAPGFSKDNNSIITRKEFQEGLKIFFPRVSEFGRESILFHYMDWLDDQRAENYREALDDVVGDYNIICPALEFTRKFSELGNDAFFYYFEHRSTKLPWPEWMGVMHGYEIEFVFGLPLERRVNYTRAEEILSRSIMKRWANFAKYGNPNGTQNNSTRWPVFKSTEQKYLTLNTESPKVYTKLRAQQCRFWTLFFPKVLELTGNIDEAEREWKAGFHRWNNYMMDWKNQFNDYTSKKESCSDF

[3] = Metal chelating activity of the compound assessed as formation of Fe2+-compound complex at 37.5 uM after 30 mins by UV-vis absorption spectra analysis
Outline: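 Metal binding examined by plate-reader absorbance scan using CuCl2, ZnCl2, AlCl3, FeSO4, CuCl and Fe(NO3)3 as metal sources.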

[4] = biological target: T1, Amine oxidase [flavin-containing] A (Homo sapiens, UniProt P21397); test: Inhibition of recombinant human MAO-A expressed in baculovirus infected BTI insect cells at 12.5 uM using kynuramine as substrate measured after 30 mins by fluorescence based assay relative to control; details: 0.5 h
T1 sequence (P21397 whole entry): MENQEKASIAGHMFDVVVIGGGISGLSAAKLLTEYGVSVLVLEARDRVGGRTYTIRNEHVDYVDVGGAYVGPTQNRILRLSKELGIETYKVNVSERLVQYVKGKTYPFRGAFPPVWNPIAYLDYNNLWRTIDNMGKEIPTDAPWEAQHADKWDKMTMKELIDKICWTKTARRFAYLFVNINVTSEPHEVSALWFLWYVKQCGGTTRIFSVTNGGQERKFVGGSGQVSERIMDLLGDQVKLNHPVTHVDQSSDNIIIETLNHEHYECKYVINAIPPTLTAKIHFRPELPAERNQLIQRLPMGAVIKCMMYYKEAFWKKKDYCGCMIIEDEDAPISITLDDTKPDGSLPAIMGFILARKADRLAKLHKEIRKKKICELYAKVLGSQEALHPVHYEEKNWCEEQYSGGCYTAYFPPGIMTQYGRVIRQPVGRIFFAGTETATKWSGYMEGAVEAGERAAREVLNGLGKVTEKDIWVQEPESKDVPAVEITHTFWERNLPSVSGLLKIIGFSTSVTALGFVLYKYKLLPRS

[5] = biological target: Acetylcholinesterase (AChE) (Electrophorus electricus, UniProt O42275); test: Inhibition of electric eel AChE at 25 uM using acetylthiocholine iodide as substrate incubated for 15 mins by Ellman's method relative to control; details: electric eel acetylcholinesterase (isolated enzyme), probe acetylthiocholine iodide
Sequence of Acetylcholinesterase (AChE) (O42275 whole entry): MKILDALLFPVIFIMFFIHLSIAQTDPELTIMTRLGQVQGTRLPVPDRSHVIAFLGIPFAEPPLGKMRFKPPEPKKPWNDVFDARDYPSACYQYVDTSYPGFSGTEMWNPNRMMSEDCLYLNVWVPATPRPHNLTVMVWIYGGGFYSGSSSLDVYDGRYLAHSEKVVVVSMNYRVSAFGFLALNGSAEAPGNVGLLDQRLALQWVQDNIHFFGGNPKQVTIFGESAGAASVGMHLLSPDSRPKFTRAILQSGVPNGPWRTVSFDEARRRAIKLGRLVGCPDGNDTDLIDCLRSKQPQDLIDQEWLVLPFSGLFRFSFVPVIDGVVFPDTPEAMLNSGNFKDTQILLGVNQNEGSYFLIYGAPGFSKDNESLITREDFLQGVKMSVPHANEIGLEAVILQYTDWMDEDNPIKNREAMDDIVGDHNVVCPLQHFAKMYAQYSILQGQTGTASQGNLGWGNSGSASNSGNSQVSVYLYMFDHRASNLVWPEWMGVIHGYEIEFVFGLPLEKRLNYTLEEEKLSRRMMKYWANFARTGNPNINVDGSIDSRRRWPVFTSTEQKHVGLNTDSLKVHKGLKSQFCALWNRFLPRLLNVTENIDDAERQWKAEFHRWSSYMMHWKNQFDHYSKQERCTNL

Cholinesterase = Cholinesterase (Equus caballus, UniProt P81908); test: Inhibition of equine serum BuChE using S-butyrylthiocholine iodide as susbtrate preincubated for 6 mins followed by substrate addition measured up to 3 mins by Ellman's method
Sequence of Cholinesterase (P81908 whole entry): as the sequence (P81908 whole entry) above

Mus musculus [6] = test: Reversal of scopolamine-induced memory cognitive memory impairment in Kunming mouse assessed as increase in spontaneous alteration behavior at 2.6 mg/kg, ig pretreated for 30 mins followed by scopolamine challenge and after 30 mins by Y-maze test; assay type: functional, organism-based
Mus musculus [7] = test: Reversal of scopolamine-induced memory cognitive memory impairment in Kunming mouse assessed as change in spontaneous alteration behavior at 23.4 mg/kg, ig pretreated for 30 mins followed by scopolamine challenge and after 30 mins by Y-maze test (reference value: 45.6%); assay type: functional
[8] = Disaggregation of Cu2+ induced preformed fibrils of amyloid beta (1 to 42) (unknown origin) at 25 uM preincubated with Cu2+ for 24 hrs followed by compound addition and measured after 24 hrs by thioflavin-T based fluorescence assay relative to control
Outline: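 Aβ1-42 (25 µM) and Cu2+ (25 µM) preincubated at 37 °C for 24 h, then compound (25 µM) added and incubated a further 24 h at 37 °C. ThT (5 µM in 50 mM glycine-NaOH, pH 8.5) added; fluorescence at ex 446/em 490 nm, background subtracted, % vs no-compound control. Three independent experiments.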

[9] = biological target: Cholinesterase (Homo sapiens) (UniProt P06276); test: Reversible competitive inhibition of BuChE (unknown origin) assessed as […] at 1 to 6 uM using butyrylthiocholine iodide as susbtrate
Sequence of Cholinesterase (Homo sapiens) (P06276 whole entry): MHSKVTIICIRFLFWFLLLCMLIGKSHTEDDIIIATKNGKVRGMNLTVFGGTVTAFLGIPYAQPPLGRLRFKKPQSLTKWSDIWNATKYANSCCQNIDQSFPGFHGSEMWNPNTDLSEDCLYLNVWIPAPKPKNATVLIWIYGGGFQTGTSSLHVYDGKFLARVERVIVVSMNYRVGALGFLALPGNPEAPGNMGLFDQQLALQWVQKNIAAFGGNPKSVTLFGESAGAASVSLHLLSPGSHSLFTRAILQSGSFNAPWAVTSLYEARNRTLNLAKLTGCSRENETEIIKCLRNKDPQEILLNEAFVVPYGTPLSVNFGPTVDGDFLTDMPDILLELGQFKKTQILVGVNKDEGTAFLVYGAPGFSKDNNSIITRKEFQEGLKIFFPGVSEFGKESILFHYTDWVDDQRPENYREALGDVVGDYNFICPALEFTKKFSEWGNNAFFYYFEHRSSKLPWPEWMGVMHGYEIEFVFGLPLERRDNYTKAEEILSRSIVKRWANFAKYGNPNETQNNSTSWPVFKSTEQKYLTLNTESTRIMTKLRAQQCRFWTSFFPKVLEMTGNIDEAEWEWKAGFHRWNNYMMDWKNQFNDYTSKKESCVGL

Mus musculus [10] = test: Effect on total arm entries in Kunming mouse model of scopolamine-induced cognitive impairment in at 2.6 to 23.4 mg/kg, ig pretreated for 30 min followed by scopolamine challenge and measured after 30 mins by Y-maze test; assay type: ADME, organism-based; details: in vivo, po, 0.5 h

Compound: CCN(C)C(=O)Oc1cccc(/C=C/C(=O)c2ccccc2O)c1
- Activity [1]: Non-Toxic
- Activity [2]: 50.1%
- Activity [3]: inactive
- inhibition at 12.5 µM [4]: 16.4%
- inhibition at 0.25 h, 25 µM [5]: 26.2%
- IC50 (Cholinesterase): 3.1 µM
- Activity (Mus musculus [6]): Active
- Activity (Mus musculus [7]): 59.5%
- Activity [8]: 83.1%
- inhibition [9]: Active
- Activity (Mus musculus [10]): Non-Toxic
